The target in data set [1] is T1, Substance-P receptor (Homo sapiens, UniProt P25103). The experiment in a line: Displacement of [125I]SP from human NK1 receptor expressed in CHO cells. The data set is classed as cell-based.
Data set [2] has as its system Gerbil, jird. The experiment in a line: Inhibition of agonist-induced foot tapping in iv dosed gerbil. Type of data set: functional. The following applies: Meriones. A digest of the protocol:
(§1)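 Gerbils received the test compound by iv infusion, followed by a central (icv) injection of an NK1 agonist at a set time after infusion (0, 4 or 24 h). The agonist-induced foot-tapping response was monitored for blockade. Results are reported as % inhibition at a single dose (mpk) or as ED50.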

The target in another data set is Cytochrome P450 2D6 (Homo sapiens, UniProt P10635). The experiment in a line: Inhibition of human CYP2D6. The data set is classed as ADME.
Sequence of Cytochrome P450 2D6 (P10635 whole entry): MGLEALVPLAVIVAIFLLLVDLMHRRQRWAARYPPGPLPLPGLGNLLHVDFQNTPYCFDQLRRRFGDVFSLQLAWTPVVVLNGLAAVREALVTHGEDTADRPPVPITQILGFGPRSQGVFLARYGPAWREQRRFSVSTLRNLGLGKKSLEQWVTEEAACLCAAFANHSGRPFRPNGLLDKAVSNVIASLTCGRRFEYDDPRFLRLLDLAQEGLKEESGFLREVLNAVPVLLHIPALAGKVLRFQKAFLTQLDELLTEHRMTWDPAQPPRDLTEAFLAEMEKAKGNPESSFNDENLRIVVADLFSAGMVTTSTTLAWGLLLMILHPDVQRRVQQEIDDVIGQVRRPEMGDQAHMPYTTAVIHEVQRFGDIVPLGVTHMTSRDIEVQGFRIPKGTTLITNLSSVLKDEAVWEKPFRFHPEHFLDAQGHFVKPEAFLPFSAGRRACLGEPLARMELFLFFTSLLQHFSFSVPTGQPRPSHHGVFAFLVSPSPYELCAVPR
The target of the next data set is Cytochrome P450 3A4 (Homo sapiens, UniProt P08684). The experiment in a line: Inhibition of human CYP3A4. The data set is classed as ADME.
Sequence of Cytochrome P450 3A4 (P08684 whole entry): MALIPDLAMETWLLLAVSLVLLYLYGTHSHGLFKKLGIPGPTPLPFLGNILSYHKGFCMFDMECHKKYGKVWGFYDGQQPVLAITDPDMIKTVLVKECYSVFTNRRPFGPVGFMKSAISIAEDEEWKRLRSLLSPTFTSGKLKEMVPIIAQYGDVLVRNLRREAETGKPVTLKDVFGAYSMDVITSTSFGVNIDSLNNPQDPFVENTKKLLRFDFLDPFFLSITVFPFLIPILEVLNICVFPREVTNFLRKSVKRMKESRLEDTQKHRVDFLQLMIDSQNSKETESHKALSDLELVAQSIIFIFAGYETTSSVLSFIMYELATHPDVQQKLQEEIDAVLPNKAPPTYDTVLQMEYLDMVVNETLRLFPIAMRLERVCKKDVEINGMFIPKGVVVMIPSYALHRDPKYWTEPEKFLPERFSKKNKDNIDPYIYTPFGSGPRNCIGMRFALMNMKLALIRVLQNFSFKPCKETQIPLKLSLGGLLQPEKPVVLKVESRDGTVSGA
In the next data set the target is Cytochrome P450 2C9 (Homo sapiens, UniProt P11712). The experiment in a line: Inhibition of human CYP2C9. The data set is classed as ADME.
Sequence of Cytochrome P450 2C9 (P11712 whole entry): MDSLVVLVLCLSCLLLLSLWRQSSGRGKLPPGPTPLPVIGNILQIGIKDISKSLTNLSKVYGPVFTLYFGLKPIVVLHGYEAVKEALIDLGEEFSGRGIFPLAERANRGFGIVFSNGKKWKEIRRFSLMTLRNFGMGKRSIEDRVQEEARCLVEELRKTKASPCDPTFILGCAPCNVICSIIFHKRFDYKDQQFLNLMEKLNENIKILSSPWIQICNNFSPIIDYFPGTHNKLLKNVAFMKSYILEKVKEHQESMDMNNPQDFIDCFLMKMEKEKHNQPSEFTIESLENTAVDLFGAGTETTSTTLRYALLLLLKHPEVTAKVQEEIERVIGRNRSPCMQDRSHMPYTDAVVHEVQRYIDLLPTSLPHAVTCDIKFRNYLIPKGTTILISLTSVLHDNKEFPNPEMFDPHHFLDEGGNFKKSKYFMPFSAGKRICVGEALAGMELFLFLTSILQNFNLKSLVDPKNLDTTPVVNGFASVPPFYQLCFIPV
For data set [3], the system named is Gerbil, jird. The experiment in a line: Inhibition of agonist-induced foot tapping in iv dosed gerbil after 24 hrs. The data set is classed as functional. The following applies: Meriones. A digest of the protocol:
as §1

Data set [4] deals with T1, Substance-P receptor. The experiment in a line: Displacement of [125I]SP from human NK1 receptor expressed in CHO cells in presence of 50% human serum. The data set is classed as cell-based.
Data set [5] concerns Gerbil, jird. The experiment in a line: Inhibition of agonist-induced foot tapping in gerbil at 6 mpk, iv after 24 hrs. The data set is classed as functional. To be noted: Meriones. The gist of the method: as §1
Data set [6] concerns Gerbil, jird. The experiment in a line: Inhibition of agonist-induced foot tapping in gerbil at 2 mpk, iv after 24 hrs. Type of data set: functional. The following applies: Meriones, 4 h, in the assay text read “after 4 hrs” for “after 24 hrs”. The gist of the method:
as §1

Data set [7] relates to Gerbil, jird. The experiment in a line: Inhibition of agonist-induced foot tapping in gerbil at 3 mpk, iv after 24 hrs. The data set is classed as functional. The following applies: Meriones. A digest of the protocol:
as §1

Data set [8] can be described thus: Half life in rat. The following applies: in vivo. Type of data set: ADME, organism-based.

Each structure is given as a SMILES string.

T1 sequence (P25103 whole entry): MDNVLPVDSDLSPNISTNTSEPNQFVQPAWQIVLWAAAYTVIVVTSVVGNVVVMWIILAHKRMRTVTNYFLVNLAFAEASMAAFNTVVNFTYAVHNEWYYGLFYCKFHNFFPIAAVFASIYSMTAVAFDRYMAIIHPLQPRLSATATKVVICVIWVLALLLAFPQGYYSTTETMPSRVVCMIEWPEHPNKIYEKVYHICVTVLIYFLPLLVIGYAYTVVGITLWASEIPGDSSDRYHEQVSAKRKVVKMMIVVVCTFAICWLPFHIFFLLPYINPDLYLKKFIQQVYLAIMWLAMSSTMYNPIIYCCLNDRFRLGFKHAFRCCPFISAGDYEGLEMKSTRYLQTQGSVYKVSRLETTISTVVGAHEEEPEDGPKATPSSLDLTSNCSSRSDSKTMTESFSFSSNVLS

Regarding `CN(Cc1cc(C(F)(F)F)cc(C(F)(F)F)c1)C(=O)[C@H]1CN(C(=O)NC2CCCCC2)C[C@@H]1c1ccccc1`, at Substance-P receptor [1], the IC50 worked out at 0.79 nM.

The molecule `CN(Cc1cc(C(F)(F)F)cc(C(F)(F)F)c1)C(=O)[C@H]1CN(C(=O)C2CCNCC2)C[C@@H]1c1ccccc1` had an IC50 at Substance-P receptor [1] of 4.1 nM.

For the molecule `Cc1cnc(C(=O)N2C[C@H](C(=O)N(C)Cc3cc(C(F)(F)F)cc(C(F)(F)F)c3)[C@@H](c3ccc(F)cc3C)C2)cn1`, the ED50 stood at 6 mg/kg in the data set with Gerbil, jird [2] and 6 mg/kg in the data set with Gerbil, jird [3]. For the same molecule, the IC50 came to 73000 nM against Cytochrome P450 2D6; 11000 nM against Cytochrome P450 3A4; 43000 nM at Cytochrome P450 2C9; 0.09 nM at Substance-P receptor [1]; 8 nM on Substance-P receptor [4].

Turning to `CN(Cc1cc(C(F)(F)F)cc(C(F)(F)F)c1)C(=O)[C@H]1CN(C(=O)c2cncnc2)C[C@@H]1c1ccccc1`, the IC50 on Substance-P receptor [1] was 24 nM.

`CC(=O)N1CCC(C(=O)N2C[C@H](C(=O)N(C)Cc3cc(C(F)(F)F)cc(C(F)(F)F)c3)[C@H](c3ccccc3)C2)CC1` showed an IC50 on Substance-P receptor [1] of 3.7 nM.

`CC(=O)N1CCC(C(=O)N2C[C@@H](C(=O)N(C)Cc3cc(C(F)(F)F)cc(C(F)(F)F)c3)[C@H](c3ccccc3)C2)CC1`: the IC50 at Substance-P receptor [1] came to 0.97 nM.

In the case of `CC(C)(C)OC(=O)N1CC[C@H](c2ccccc2)[C@@H](C(=O)NCc2cc(C(F)(F)F)cc(C(F)(F)F)c2)C1`, on Substance-P receptor [1], the IC50 was 450 nM.

`CN(Cc1cc(C(F)(F)F)cc(C(F)(F)F)c1)C(=O)[C@H]1CN(C(=O)OC(C)(C)C)C[C@@H]1c1ccccc1`: the half-inhibitory concentration (IC50) on Substance-P receptor [1] stood at 11 nM.

On Substance-P receptor [1], `CN(Cc1cc(C(F)(F)F)cc(C(F)(F)F)c1)C(=O)[C@H]1CN(C(=O)C2CCCCC2)C[C@@H]1c1ccccc1` yielded an IC50 of 0.68 nM.

`Cc1cnc(C(=O)N2C[C@H](C(=O)N(C)Cc3cc(C(F)(F)F)cc(C(F)(F)F)c3)[C@@H](c3ccccc3)C2)cn1` returned an IC50 on Substance-P receptor [1] of 0.58 nM.

With `CC(C)(C)OC(=O)N1C[C@H](C(=O)NCc2cc(C(F)(F)F)cc(C(F)(F)F)c2)[C@@H](c2ccccc2)C1`, the IC50 at Substance-P receptor [1] worked out at 142 nM.

On to `CC(=O)N1CCC(C(=O)N2C[C@H](C(=O)N(C)C(C)(C)c3cc(C(F)(F)F)cc(C(F)(F)F)c3)[C@@H](c3ccc(F)cc3C)C2)CC1`, for which the inhibition in vivo at 6 mg/kg in the data set with Gerbil, jird [5] came to 2%. Further, the IC50 at Cytochrome P450 2D6 was 57000 nM; at Cytochrome P450 3A4 it was 49000 nM; against Cytochrome P450 2C9, over 100000 nM; on Substance-P receptor [1], 0.05 nM; at Substance-P receptor [4], 0.51 nM. Further, the inhibition in vivo at 2 mg/kg with Gerbil, jird [6] was 100%.

In the case of `CC(=O)N1CCC(C(=O)N2C[C@H](C(=O)N(C)Cc3cc(C(F)(F)F)cc(C(F)(F)F)c3)[C@@H](c3ccc(F)cc3C)C2)CC1`, the inhibition in vivo at 6 mg/kg in the data set on Gerbil, jird [5] was found to be 24%. Further, the IC50 was 92000 nM against Cytochrome P450 2D6; 11000 nM against Cytochrome P450 3A4; 69000 nM at Cytochrome P450 2C9; 0.05 nM on Substance-P receptor [1]; 0.21 nM at Substance-P receptor [4]. In the data set with Gerbil, jird [6], this molecule registered an inhibition in vivo at 2 mg/kg of 100%.

For the molecule `CC(=O)N1CCC(C(=O)N2C[C@H](c3nc(C(C)(C)c4cc(C(F)(F)F)cc(C(F)(F)F)c4)no3)[C@@H](c3ccc(F)cc3C)C2)CC1`, 6 mg/kg produced 1% inhibition in vivo in the data set with Gerbil, jird [5]. In addition, in the data set on Gerbil, jird [6], at 2 mg/kg the inhibition in vivo was 92%. Besides, the results for the 50% inhibitory concentration (IC50) on Substance-P receptor [1] and at Substance-P receptor [4] were 0.07 nM and 2.8 nM, respectively.

`CC(=O)N1CCC(C(=O)N2C[C@@H](c3nc(C(C)(C)c4cc(C(F)(F)F)cc(C(F)(F)F)c4)no3)[C@H](c3ccc(F)cc3C)C2)CC1`: at 6 mg/kg the inhibition in vivo with Gerbil, jird [5] was 1%. The IC50 was determined as 0.17 nM on Substance-P receptor [1] and 20 nM at Substance-P receptor [4].

With `CC(=O)N1CCC(C(=O)N2C[C@H](c3noc(C(C)(C)c4cc(C(F)(F)F)cc(C(F)(F)F)c4)n3)[C@@H](c3ccc(F)cc3C)C2)CC1`, the IC50 on Cytochrome P450 2D6 came out at 63000 nM; against Cytochrome P450 3A4 it was 100000 nM; against Cytochrome P450 2C9 it was 9000 nM; on Substance-P receptor [1] it was 0.07 nM; on Substance-P receptor [4] it was 6 nM.

The molecule `CC(=O)N1CCC(C(=O)N2C[C@@H](c3noc(C(C)(C)c4cc(C(F)(F)F)cc(C(F)(F)F)c4)n3)[C@H](c3ccc(F)cc3C)C2)CC1` had an inhibition in vivo at 6 mg/kg in the data set on Gerbil, jird [5] of 60%. The IC50 on Substance-P receptor [1] was 0.03 nM; on Substance-P receptor [4], 0.17 nM.

On Substance-P receptor [1], `CN(Cc1cc(C(F)(F)F)cc(C(F)(F)F)c1)C(=O)[C@H]1CN(CC2CCCCC2)C[C@@H]1c1ccccc1` gave an IC50 of 62 nM.

In turn, `CN(Cc1cc(C(F)(F)F)cc(C(F)(F)F)c1)C(=O)[C@H]1CN(C(=O)N2CCCCC2)C[C@@H]1c1ccccc1` showed an IC50 at Substance-P receptor [1] of 13 nM.

`CN(Cc1cc(C(F)(F)F)cc(C(F)(F)F)c1)C(=O)[C@H]1CN(C(=O)c2ncccn2)C[C@@H]1c1ccccc1` showed an IC50 at Substance-P receptor [1] of 0.84 nM.

For the molecule `CN(Cc1cc(C(F)(F)F)cc(C(F)(F)F)c1)C(=O)[C@H]1CN(C(=O)c2cnccn2)C[C@@H]1c1ccccc1`, the IC50 on Substance-P receptor [1] stood at 0.74 nM.

As for `CN(Cc1cc(C(F)(F)F)cc(C(F)(F)F)c1)C(=O)[C@H]1CN(C(=O)c2ccncn2)C[C@@H]1c1ccccc1`, on Substance-P receptor [1], the IC50 turned out to be 3.4 nM.

Molecule `CC(=O)N1CCC(C(=O)N2C[C@H](C(=O)N(C)Cc3cc(C(F)(F)F)cc(C(F)(F)F)c3)[C@@H](c3ccccc3)C2)CC1` (stereo in doubt; 8c) gave an ED50 with Gerbil, jird [2] of 0.41 mg/kg. In addition, the IC50 against Cytochrome P450 2D6 amounted to 24000 nM; against Cytochrome P450 3A4, 18000 nM; at Cytochrome P450 2C9, 26000 nM; at Substance-P receptor [1], 0.42 nM; at Substance-P receptor [4], 4.5 nM. In the data set with Gerbil, jird [7], this molecule displayed an inhibition in vivo at 3 mg/kg of 29%. For the same molecule, in data set [8], the half-life was 42 min.

Molecule `CC(=O)N1CCC(C(=O)N2C[C@H](C(=O)N(C)Cc3cc(C(F)(F)F)cc(C(F)(F)F)c3)[C@@H](c3ccccc3)C2)CC1` (stereo in doubt; 27) returned an IC50 on Substance-P receptor [1] of 0.12 nM.

(Values after ChEMBL document CHEMBL1149712, “Pyrrolidine-carboxamides and oxadiazoles as potent hNK1 antagonists” (Bioorg Med Chem Lett, 2007).)
